The values below come from ChEMBL document CHEMBL1150265, “(3R,5S,E)-7-(4-(4-fluorophenyl)-6-isopropyl-2-(methyl(1-methyl-1h-1,2,4-triazol-5-yl)amino)pyrimidin-5-yl)-3,5-dihydroxyhept-6-enoic acid (BMS-644950): a rationally designed orally efficacious 3-hydroxy-3-methylglutaryl coenzyme-a reductase inhibitor with reduced myotoxicity potential” (J Med Chem, 2008).

A value given as a limit tells only on which side of the number the result lay.

Broadly, the ED50 is the dose that gives a 50% effect, or the effect in half of the subjects. Usually bioavailability stands for the share of a dose that reaches the circulation, judged against a reference dose that is usually intravenous. The Cmax is the peak of the concentration-time curve.

Series [1] has as its system Cavia porcellus. Description: Myotoxicity in guinea pig assessed as increase in plasma creatine kinase activity at 75 mg/kg after 10 days. It is filed as organism-based. Conditions: in vivo, 240 h; call rule not given here. The arrangement: dose 75 mg/kg.
Series [2] concerns Cavia porcellus. Description: Reduction in plasma total cholesterol level in guinea pig at 25 mg/kg after 10 days relative to control. Also on record: dose 25 mg/kg; scale not given: the % may be the effect or the level left. It is filed as functional, organism-based. Summed up:
(§1)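 Guinea pigs treated for 10 days. Study 1: n = 5 at 0, 10, 30, 100 mg/kg. Study 2: n = 8 at 0, 10, 25, 50, 75, 100 mg/kg. Plasma total cholesterol in individual animals at the end of the study, compared with the vehicle-control group mean. Data given as means ± SD; P < 0.05 taken as significant.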

Series [3] is described as follows: Oral absorption in guinea pig. The following applies: in vivo, read-out: Fabs. It is filed as ADME, organism-based, Cavia porcellus.
Series [4] has as its system Rattus norvegicus. Description: Inhibition of hepatic cholesterol synthesis in po dosed Sprague-Dawley rat assessed as incorporation of [14C]acetate into hepatic sterols. It is filed as functional.
For series [5], the system named is Cavia porcellus. Description: Hepatotoxicity in guinea pig assessed as aspartate aminotransferase level at 125 mg/kg coadministered with mevalonate after 10 days. It is filed as toxicity, organism-based. Also on record: dose 125 mg/kg. The following applies: in vivo, 240 h.
The test system of series [6] is Cavia porcellus. Nature of the series: Myotoxicity in guinea pig assessed as increase in plasma creatine kinase activity at 100 mg/kg after 10 days. The class given is organism-based. Also on record: dose 100 mg/kg. Conditions: in vivo, 240 h.
Series [7] in a line: Oral bioavailability in rat. It is filed as ADME, organism-based. Conditions: in vivo.
The species named for series [8] is Cavia porcellus. Nature of the series: Reduction in plasma total cholesterol level in guinea pig after 10 days. The class given is functional. Conditions: 240 h.
The subject of series [9] is Cavia porcellus. Description: Reduction in plasma total cholesterol level in guinea pig at 30 mg/kg after 10 days relative to control. The class given is functional. The arrangement: scale not given: the % may be the effect or the level left. The method in brief: as §1
The species named for series [10] is Cavia porcellus. Nature of the series: Myotoxicity in guinea pig assessed as drug dose causing >10 fold increase in plasma creatine kinase activity relative to control. It is filed as organism-based. Conditions: in vivo.
In another series the target is T1, Cytochrome P450 2C8 (Homo sapiens, UniProt P10632).
T1 sequence (P10632 whole entry): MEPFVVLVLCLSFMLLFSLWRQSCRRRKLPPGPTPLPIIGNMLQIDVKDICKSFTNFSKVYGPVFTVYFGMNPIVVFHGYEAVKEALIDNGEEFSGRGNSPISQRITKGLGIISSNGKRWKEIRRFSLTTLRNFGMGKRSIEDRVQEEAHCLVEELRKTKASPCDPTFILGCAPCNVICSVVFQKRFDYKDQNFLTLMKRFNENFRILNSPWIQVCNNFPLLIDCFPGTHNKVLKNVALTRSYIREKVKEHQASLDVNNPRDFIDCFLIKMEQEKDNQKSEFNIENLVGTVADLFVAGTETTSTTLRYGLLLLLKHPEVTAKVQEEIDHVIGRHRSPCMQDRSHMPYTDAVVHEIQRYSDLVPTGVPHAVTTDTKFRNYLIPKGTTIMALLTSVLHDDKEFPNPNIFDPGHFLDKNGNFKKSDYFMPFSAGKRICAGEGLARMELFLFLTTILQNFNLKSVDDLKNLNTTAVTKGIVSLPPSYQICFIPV
Nature of the series: Inhibition of CYP2C8. The class given is ADME.

A further series addresses Cytochrome P450 2C19 (Homo sapiens, UniProt P33261). Nature of the series: Inhibition of CYP2C19. It is filed as ADME.
Series [11] concerns Cavia porcellus. Nature of the series: Myotoxicity in guinea pig assessed as increase in plasma creatine kinase activity at 30 mg/kg after 10 days. The class given is organism-based. The arrangement: dose 30 mg/kg. The following applies: in vivo, 240 h.
Series [12] can be described thus: Cmax in po dosed healthy human. The class given is ADME, organism-based. The arrangement: route oral. Conditions: in vivo.
Another series concerns Homo sapiens. Description: Reduction in plasma mevalonic acid in po dosed healthy human. It is filed as ADME, organism-based. Conditions: in vivo.
Series [13] in a line: Oral absorption in rat. It is filed as ADME, organism-based. Conditions: in vivo, read-out: Fabs.
A further series concerns the target Cytochrome P450 2D6 (Homo sapiens, UniProt P10635). Description: Inhibition of CYP2D6. The class given is ADME.
Series [14] relates to Rattus norvegicus. Description: Myotoxicity in po dosed weanling Sprague-Dawley rat assessed as drug dose causing >[…] increase in plasma creatine kinase activity relative to control. The class given is organism-based. Conditions: in vivo.
Series [15] relates to Cavia porcellus. Description: Reduction in plasma total cholesterol level in guinea pig at 50 mg/kg after 10 days relative to control. The class given is functional. The arrangement: scale not given: the % may be the effect or the level left. The method in brief: as §1
Series [16] can be described thus: Metabolic stability in guinea pig assessed as hepatic extraction. The class given is ADME, organism-based, Cavia porcellus. Conditions: in vivo, read-out: Stability.
Series [17] in a line: Metabolic stability in monkey assessed as hepatic extraction. It is filed as ADME, organism-based, Macaca mulatta. The following applies: rhesus monkey, in vivo; read-out: Stability.
The subject of series [18] is Cavia porcellus. Description: Myotoxicity in guinea pig assessed as increase in plasma creatine kinase activity at 50 mg/kg after 10 days. Also on record: dose 50 mg/kg. The following applies: in vivo, 240 h. The class given is organism-based.

Sequence of Cytochrome P450 2D6 (P10635 whole entry): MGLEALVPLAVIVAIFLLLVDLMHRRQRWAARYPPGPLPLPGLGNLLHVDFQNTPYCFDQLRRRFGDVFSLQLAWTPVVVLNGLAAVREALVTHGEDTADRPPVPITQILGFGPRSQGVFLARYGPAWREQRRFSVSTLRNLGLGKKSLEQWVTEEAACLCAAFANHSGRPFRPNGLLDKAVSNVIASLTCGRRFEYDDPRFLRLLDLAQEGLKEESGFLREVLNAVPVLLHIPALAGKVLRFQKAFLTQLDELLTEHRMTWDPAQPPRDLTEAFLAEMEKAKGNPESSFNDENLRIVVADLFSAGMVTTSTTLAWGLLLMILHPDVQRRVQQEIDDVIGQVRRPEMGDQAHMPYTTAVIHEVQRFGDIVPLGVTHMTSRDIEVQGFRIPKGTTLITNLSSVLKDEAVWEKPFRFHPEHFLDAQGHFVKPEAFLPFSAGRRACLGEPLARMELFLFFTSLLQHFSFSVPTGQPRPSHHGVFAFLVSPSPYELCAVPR
Sequence of Cytochrome P450 2C19 (P33261 whole entry): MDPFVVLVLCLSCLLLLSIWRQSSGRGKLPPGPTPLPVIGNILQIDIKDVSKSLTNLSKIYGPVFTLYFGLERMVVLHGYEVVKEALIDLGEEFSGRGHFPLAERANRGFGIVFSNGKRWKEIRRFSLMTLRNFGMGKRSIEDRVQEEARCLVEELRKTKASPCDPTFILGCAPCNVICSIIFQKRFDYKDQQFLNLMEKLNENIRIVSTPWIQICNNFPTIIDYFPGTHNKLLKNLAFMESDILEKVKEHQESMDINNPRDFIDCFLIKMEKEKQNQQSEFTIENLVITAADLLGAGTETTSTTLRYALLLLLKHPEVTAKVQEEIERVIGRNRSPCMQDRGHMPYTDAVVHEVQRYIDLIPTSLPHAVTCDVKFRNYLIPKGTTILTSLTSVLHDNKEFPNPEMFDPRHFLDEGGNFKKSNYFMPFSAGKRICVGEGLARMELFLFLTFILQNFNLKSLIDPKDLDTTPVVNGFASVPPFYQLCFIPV

As for `CC(C)c1nc(N(C)c2ncnn2C)nc(-c2ccc(F)cc2)c1/C=C/[C@@H](O)C[C@@H](O)CC(=O)[O-].[Na+]`, the Activity is 429 U/L in the series on Cavia porcellus [1]; 37.3% in the series with Cavia porcellus [2]; “Non-toxic” in the series with Cavia porcellus [5]; 466.3 U/L in the series with Cavia porcellus [6]; 56.1% in the series with Cavia porcellus [9]; “Non-toxic” in the series filed under Cavia porcellus [10]. Also, the Activity entry at Cytochrome P450 2C8 is “Not Active”; on Cytochrome P450 2C19, “Not Active”; in the series with Cavia porcellus [11], 412.8 U/L; in the series with Homo sapiens it was “Dose-dependent effect”; on Cytochrome P450 2D6, “Not Active”; in the series with Rattus norvegicus [14], > 50 mg/kg. For the same compound, the Activity in the series on Cavia porcellus [15] worked out at 61.2%; in the series with Cavia porcellus [18], 350.8 U/L. Moreover, the Fa in [3] worked out at 64%; in [13] it was 20%. The ED50 turned out to be 0.11 mg/kg with Rattus norvegicus [4] and 28 mg/kg in the series filed under Cavia porcellus [8]. In series [7], this compound registered a bioavailability of 2.8%. This compound also gave a Cmax in [12] of 4.72 ng/mL. The hepatic extraction ratio in series [16] was 0.35; in [17], 0.98.
